Test results taken from publication PMC3831274 (Bioorganic & medicinal chemistry, 2013).

Legend:
[1] = tested on: several cell lines derived from various human malignancies; test: antiproliferative activity across several cell lines; assay type: cell-based
Outline: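 Cells at 2.5 × 10⁵ cells/mL in 384-well plates; suspension lines in RPMI-1640/10% FBS (mouse lines plus β-mercaptoethanol), adherent lines in DMEM/10% FBS. Seven 2-fold dilutions from 5 µM or 20 µM top; DMSO top 0.2%. 37°C, 48 h; PrestoBlue read-out. Media background subtracted; viability normalized to cells-only wells (100%). Two independent triplicate runs (n=6) or three replicate experiments, by cell set.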

Human Mcl-1 = Human Mcl-1 (Homo sapiens, UniProt Q07820); test: fluorescence polarization; assay type: binding; details: for Mcl-1 potency relative to initial hit 1 (in words): SAR of phenyl region
Human Mcl-1, sequence (Q07820 1-327 limits assumed): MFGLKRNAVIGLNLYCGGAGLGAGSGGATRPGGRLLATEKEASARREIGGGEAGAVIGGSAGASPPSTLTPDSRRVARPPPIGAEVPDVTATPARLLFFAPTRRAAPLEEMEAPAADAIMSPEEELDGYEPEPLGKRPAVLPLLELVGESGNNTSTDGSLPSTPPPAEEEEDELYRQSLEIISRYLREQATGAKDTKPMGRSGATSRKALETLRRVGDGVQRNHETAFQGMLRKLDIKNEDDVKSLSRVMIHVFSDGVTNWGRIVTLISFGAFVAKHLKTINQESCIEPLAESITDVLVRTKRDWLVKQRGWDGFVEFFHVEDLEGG

Bcl-xL = Bcl-xL (Homo sapiens, UniProt Q07817); test: fluorescence polarization; assay type: binding
Bcl-xL, sequence (Q07817 1-209 limits assumed): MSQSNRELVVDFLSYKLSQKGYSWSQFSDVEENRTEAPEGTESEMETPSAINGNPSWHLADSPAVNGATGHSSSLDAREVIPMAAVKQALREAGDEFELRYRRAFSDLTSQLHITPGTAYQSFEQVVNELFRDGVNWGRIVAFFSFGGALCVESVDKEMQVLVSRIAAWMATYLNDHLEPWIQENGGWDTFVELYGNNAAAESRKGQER

CYP450 2C9 = CYP450 2C9 (Homo sapiens, UniProt P11712); test: CYP450 inhibition 2C9; assay type: in vitro ADME
CYP450 2C9, sequence (P11712 whole entry): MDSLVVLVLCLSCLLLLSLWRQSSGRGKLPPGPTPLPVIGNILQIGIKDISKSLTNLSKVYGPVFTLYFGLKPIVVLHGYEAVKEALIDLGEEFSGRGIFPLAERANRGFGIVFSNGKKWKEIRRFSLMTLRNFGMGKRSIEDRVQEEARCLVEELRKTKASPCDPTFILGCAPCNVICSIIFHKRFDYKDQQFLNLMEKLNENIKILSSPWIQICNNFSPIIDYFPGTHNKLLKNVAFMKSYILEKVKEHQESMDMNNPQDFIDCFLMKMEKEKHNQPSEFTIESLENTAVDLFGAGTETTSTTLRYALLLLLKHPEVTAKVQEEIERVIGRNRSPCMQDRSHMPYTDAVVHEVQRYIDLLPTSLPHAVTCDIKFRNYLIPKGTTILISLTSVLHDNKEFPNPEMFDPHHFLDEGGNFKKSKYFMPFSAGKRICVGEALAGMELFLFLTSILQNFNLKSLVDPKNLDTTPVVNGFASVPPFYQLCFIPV

CYP450 2D6 = CYP450 2D6 (Homo sapiens, UniProt P10635); test: CYP450 inhibition 2D6; assay type: in vitro ADME
CYP450 2D6, sequence (P10635 whole entry): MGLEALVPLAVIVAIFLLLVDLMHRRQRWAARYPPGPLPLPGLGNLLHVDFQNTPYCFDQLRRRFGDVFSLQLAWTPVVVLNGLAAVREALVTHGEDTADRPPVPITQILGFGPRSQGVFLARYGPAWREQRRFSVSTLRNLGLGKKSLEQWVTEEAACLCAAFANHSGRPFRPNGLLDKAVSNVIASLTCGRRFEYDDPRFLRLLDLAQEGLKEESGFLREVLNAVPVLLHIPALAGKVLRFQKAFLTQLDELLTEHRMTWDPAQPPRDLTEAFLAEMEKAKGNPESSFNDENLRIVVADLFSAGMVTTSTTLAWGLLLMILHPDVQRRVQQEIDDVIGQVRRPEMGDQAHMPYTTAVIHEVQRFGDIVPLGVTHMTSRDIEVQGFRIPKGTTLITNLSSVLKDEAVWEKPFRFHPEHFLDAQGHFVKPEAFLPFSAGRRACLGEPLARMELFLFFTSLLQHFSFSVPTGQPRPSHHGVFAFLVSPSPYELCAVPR

SUDHL-6 = test: cytochrome c release determination; assay type: cell-based, human; details: SUDHL-6, 2 hours, 20µM EU-5346 or 100µM Puma
CYP450 3A4 = CYP450 3A4 (Homo sapiens, UniProt P08684); test: CYP450 inhibition 3A4; assay type: in vitro ADME
CYP450 3A4, sequence (P08684 whole entry): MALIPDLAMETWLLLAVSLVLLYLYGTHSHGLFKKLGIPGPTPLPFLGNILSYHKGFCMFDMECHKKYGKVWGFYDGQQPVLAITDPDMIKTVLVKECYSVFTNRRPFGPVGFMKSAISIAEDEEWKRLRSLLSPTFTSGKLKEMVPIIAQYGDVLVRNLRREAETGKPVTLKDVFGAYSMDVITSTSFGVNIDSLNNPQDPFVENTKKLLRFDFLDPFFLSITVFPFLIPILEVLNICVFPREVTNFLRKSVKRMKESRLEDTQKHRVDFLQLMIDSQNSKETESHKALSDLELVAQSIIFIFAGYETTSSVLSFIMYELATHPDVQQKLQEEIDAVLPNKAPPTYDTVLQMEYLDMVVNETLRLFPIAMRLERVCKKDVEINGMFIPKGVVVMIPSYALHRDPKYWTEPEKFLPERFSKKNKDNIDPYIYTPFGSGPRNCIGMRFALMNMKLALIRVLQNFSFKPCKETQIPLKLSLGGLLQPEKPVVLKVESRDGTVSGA

SUDHL-8 = test: cytochrome c release determination; assay type: cell-based, human; details: SUDHL-8, 2 hours, 20µM EU-5346 or 100µM Puma
SUDHL-10 = test: cytochrome c release determination; assay type: cell-based, human; details: SUDHL-10, 2 hours, 20µM EU-5346 or 100µM Puma
Mcl1-1780 [2] = test: cytochrome c release determination; assay type: cell-based, mouse; details: Mcl1-1780 compared with Bcl2-1863, 2 hours
Mcl1-1780 [3] = test: Annexin V apoptosis assay; assay type: cell-based, mouse; details: Mcl1-1780, 16 hours, 0.15 µM-40 µM
Bcl2-1863 [4] = test: Annexin V apoptosis assay; assay type: cell-based, mouse; details: Bcl2-1863, 16 hours, 0.15 µM-40 µM
CYP450 1A2 = biological target: T1, CYP450 1A2 (Homo sapiens, UniProt P05177); test: CYP450 inhibition 1A2
T1 sequence (P05177 1-516): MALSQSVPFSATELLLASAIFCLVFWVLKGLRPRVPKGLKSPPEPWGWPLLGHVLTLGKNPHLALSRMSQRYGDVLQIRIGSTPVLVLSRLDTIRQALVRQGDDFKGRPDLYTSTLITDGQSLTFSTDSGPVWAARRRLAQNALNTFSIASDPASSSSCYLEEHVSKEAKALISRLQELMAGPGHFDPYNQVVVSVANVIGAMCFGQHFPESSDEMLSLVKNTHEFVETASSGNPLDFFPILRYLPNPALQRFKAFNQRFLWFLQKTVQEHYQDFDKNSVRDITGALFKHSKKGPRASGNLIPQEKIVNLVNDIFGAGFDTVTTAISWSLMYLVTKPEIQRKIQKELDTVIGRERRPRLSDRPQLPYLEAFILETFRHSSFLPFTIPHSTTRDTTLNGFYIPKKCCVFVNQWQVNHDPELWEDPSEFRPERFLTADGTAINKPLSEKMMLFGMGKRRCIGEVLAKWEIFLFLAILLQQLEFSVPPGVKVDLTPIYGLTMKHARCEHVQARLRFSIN

Mcl1-1780 [5] = test: nuclear apoptosis determination; assay type: cell-based, mouse; details: Mcl1-1780, 24 hours
Bcl2-1863 [6] = test: nuclear apoptosis determination; assay type: cell-based, mouse; details: Bcl2-1863, 24 hours

O=C(O)COc1ccccc1C(Nc1ccccn1)c1cc(Cl)c2cccnc2c1O (stereo not shown) [Compound 1]
antiproliferative activity (in words) ([1]; cell lines not specified): only modest antiproliferative activity | selectivity over Bcl-xL (Human Mcl-1; Mcl-1 versus Bcl-xL, FP assays): greater than 40 fold | inhibition of Bcl-xL (Bcl-xL; at 100 µM): no appreciable inhibition

COc1ccc(C(Nc2ccccn2)c2cc(Cl)c3cccnc3c2O)cc1 (stereo not shown) [Compound 6]
Mcl-1 potency relative to initial hit 1 (in words) (Human Mcl-1): enhanced potency

Oc1c(C(Nc2ccccn2)c2ccco2)cc(Cl)c2cccnc12 (stereo not shown) [Compound 7]
Mcl-1 potency relative to initial hit 1 (in words) (Human Mcl-1): enhanced potency

Cc1ccnc(NC(c2ccc(F)cc2)c2cc(Cl)c3cccnc3c2O)c1 (stereo not shown) [Compound 8]
Mcl-1 potency relative to initial hit 1 (in words) (Human Mcl-1): five-fold more potent

CCN1CCN(C(c2ccc(C(F)(F)F)cc2)c2cc(Cl)c3cccnc3c2O)CC1 (stereo not shown) [Compound 9]
IC50 (CYP450 2C9): > 10 µM | IC50 (CYP450 2D6): > 10 µM | cytochrome c release (SUDHL-6): greatest extent of cytochrome c release | IC50 (CYP450 3A4): > 10 µM | EC50 ([1]; Homo sapiens, read-out: EC50 values, range over cell lines): 0.3 to 15 µM | efficacy in cellular proliferation assays (in words) ([1]; Mcl1-1780, Bcl2-1863, SUDHL-6, NCIH929): low micromolar efficacy | cytochrome c release (SUDHL-8): significantly reduced | cytochrome c release (SUDHL-10): significantly reduced | IC50 (Bcl-xL; read-out: Bcl-xL IC50, FP assay, GST-Bcl-xL, FITC-Bim): 40 µM | cytochrome c release (Mcl1-1780 [2]): significantly greater | percent of Annexin V positive cells (Mcl1-1780 [3]): greater in Mcl1-1780 than in Bcl2-1863 | percent of Annexin V positive cells (Bcl2-1863 [4]): displayed dose-dependency | IC50 (CYP450 1A2): > 10 µM | induction of nuclear apoptosis / reduced viability (DAPI) (Mcl1-1780 [5]): reduces viability with a marked preference

CC1(C)CCC(c2ccc(Cl)cc2)=C(CN2CCN(c3ccc(C(=O)NS(=O)(=O)c4ccc(N[C@H](CCN5CCOCC5)CSc5ccccc5)c(S(=O)(=O)C(F)(F)F)c4)cc3)CC2)C1 [Navitoclax, reference compound]
induction of nuclear apoptosis / reduced viability (DAPI) (Bcl2-1863 [6]): distinct preference in inducing apoptosis | induction of nuclear apoptosis / reduced viability (DAPI) (Mcl1-1780 [5]): only minimal effectiveness
